# Source: article PMC5586474 (Journal of the American Heart Association: Cardiovascular …, 2017)
# Assays:
# ACKR3:α1D‐AR = experiment: PLA, ACKR3:α1D‐AR interaction in hVSMCs; assay type: cell-based, human; conditions: peptide 10 μmol/L, 30 minutes, 37°C; vs vehicle; Figure 8B; n=3
# Method in brief: (§1)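 hVSMCs got vehicle or test peptide (10 μmol/L, 30 min, 37°C), were washed, fixed in 4% PFA (15 min, RT) and blocked overnight at 4°C in 3% BSA/PBS. Receptor‐specific primaries (1:500) ran 105 min at 37°C, then PLA probes (1:5) 60 min, ligation 30 min and amplification 100 min, all at 37°C. DAPI‐mounted spots were counted per cell from 10 images per condition per experiment.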
# ACKR3:α1B‐AR = experiment: PLA, ACKR3:α1B‐AR interaction in hVSMCs; assay type: cell-based, human; conditions: peptide 10 μmol/L, 30 minutes, 37°C; vs vehicle; Figure 8B; n=3
# Method in brief: as §1
# CXCR4:α1B‐AR = experiment: PLA, CXCR4:α1B‐AR interaction in hVSMCs; assay type: cell-based, human; conditions: peptide 10 μmol/L, 30 minutes, 37°C; vs vehicle; Figure 8B; n=3
# Method in brief: as §1
# CXCR4:α1D‐AR = experiment: PLA, CXCR4:α1D‐AR interaction in hVSMCs; assay type: cell-based, human; conditions: peptide 10 μmol/L, 30 minutes, 37°C; vs vehicle; Figure 8B; n=3
# Method in brief: as §1
# ACKR3:CXCR4 = experiment: PLA, ACKR3:CXCR4 interaction in hVSMCs; assay type: cell-based, human; conditions: peptide 10 μmol/L, 30 minutes, 37°C; vs vehicle; Figure 8B; n=3
# Method in brief: as §1
# ACKR3:α1A‐AR = experiment: PLA, ACKR3:α1A‐AR interaction in hVSMCs; assay type: cell-based, human; conditions: peptide 10 μmol/L, 30 minutes, 37°C; vs vehicle; Figure 8B; n=3
# Method in brief: as §1
# rat mesenteric arteries [1] = experiment: Pressure myography, PE‐induced vasoconstriction of isolated mesenteric arteries; parameters: species or system rat (Sprague‐Dawley); conditions: TM peptide 100 μmol/L vs vehicle; 80 mm Hg; Figure 9G; n=3
# Method in brief: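 Mesenteric arteries from male Sprague-Dawley rats (isoflurane 3.5% anaesthesia) kept in bicarbonate salt buffer (130 mmol/L NaCl, 4.7 mmol/L KCl, 5.5 mmol/L d-glucose, 1.16 mmol/L CaCl₂), gassed 95% O₂/5% CO₂, 37°C. Vessels pressurized to 80 mm Hg, pretreated with vehicle or test peptide (10 or 100 μmol/L). Cumulative PE added to bath; dose-response curves fitted by nonlinear regression.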
# α1‐AR = experiment: PE‐induced IP3 production; assay type: cell-based, human; conditions: 1 μmol/L PE; for effect of α1‐AR antagonist on PE‐induced IP3 production: antagonist 10 μmol/L, 30 minutes, 37°C, Figure 5E
# α1b‐AR = experiment: PRESTO‐Tango β‐arrestin 2 recruitment assay for α1b‐AR; assay type: cell-based; conditions: PE plus 10 μmol/L TM peptide; HTLA cells, overnight, 37°C; Figure 9C; n=3
# Method in brief: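 HTLA cells were transfected with the α1B‐AR‐Tango plasmid (1.5 μg, Lipofectamine 3000). The next day they were replated at 1×10⁵/well on poly‐L‐lysine and left to attach for ≥4 h. PE ± 10 μmol/L test peptide, made at twice final concentration in medium, was added 1:1 and incubated overnight at 37°C. Luminescence was read with Bright‐Glo in HBSS/20 mmol/L HEPES, as % of RLU at […].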
# ACKR3 = ACKR3 (Homo sapiens, UniProt P25106); experiment: PRESTO‐Tango β‐arrestin 2 recruitment assay for ACKR3; assay type: cell-based; conditions: HTLA cells, overnight, 37°C, n=3
# ACKR3, sequence (P25106 whole entry): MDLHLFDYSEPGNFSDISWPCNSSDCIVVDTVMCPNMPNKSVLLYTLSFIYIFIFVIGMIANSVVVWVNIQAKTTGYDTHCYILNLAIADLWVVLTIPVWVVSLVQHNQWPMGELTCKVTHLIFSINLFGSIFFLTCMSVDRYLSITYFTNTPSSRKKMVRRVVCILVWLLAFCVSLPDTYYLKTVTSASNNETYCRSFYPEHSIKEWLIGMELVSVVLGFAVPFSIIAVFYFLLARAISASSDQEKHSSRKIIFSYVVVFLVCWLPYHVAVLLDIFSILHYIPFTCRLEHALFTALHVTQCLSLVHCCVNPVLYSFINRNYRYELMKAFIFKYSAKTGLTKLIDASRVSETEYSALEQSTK
# rat mesenteric arteries [2] = conditions: isolated mesenteric rat arteries; cited from earlier work
Molecule,effect of TM peptide on PLA signals for ACKR3:α1D‐AR (ACKR3:α1D‐AR),effect of TM peptide on PLA signals for ACKR3:α1B‐AR (ACKR3:α1B‐AR),effect of TM peptide on PLA signals for CXCR4:α1B‐AR (CXCR4:α1B‐AR),effect of TM peptide on PLA signals for CXCR4:α1D‐AR (CXCR4:α1D‐AR),effect of TM peptide on PLA signals for ACKR3:CXCR4 (ACKR3:CXCR4),effect of TM peptide on PLA signals for ACKR3:α1A‐AR (ACKR3:α1A‐AR),"effect of α1‐AR antagonist on PE‐induced IP3 production (α1‐AR; 5 minutes, n=3)",further results
DDDLHVTQCLSLVHCCVNPVLYSFIN [TM7],did not alter signals,did not alter signals,did not significantly affect signals,did not significantly affect signals,reduced after incubation with all TM peptide analogs (TM2>TM4>TM7),significantly increased the number of PLA signals for ACKR3:α1A‐AR complexes,,effect of TM peptide on potency of PE to induce vasoconstriction (significance) (rat mesenteric arteries [1]): P>0.05 versus vehicle
COc1ccccc1N1CCN(CCN2C(=O)CC3(CCCC3)CC2=O)CC1 [BMY 7378],,,,,,,could be inhibited,
"CNC[C@H](O)c1cccc(O)c1 [PE, Phenylephrine]",,,,,,,,"increase of cellular IP3 concentrations on PE stimulation after NT siRNA (α1‐AR; hVSMCs incubated with NT siRNA, Figure 5D, n=4): 4.8 fold; increase of cellular IP3 concentrations on PE stimulation (α1‐AR; hVSMCs without siRNA, 5 minutes, Figure 2B, n=3): 5.3 fold"
"COc1cc2nc(N3CCN(C(=O)c4ccco4)[C@H]4CCCC[C@H]43)nc(N)c2cc1OC (racemic) [cyclazosin, Cyclazosin]",,,,,,,could be inhibited,
YILNLAIADLWVVLTIPVWVVDDD [TM2],significantly reduced PLA signals,significantly reduced PLA signals,increased signals for CXCR4:α1B‐AR complexes,did not affect signals for CXCR4:α1D‐AR complexes,reduced after incubation with all TM peptide analogs (TM2>TM4>TM7),did not affect signals for ACKR3:α1A‐AR complexes,,"effect of TM peptide on PE‐induced β‐arrestin 2 recruitment to α1b‐AR (α1b‐AR): did not inhibit β‐arrestin 2 recruitment to recombinant α1b‐AR on PE stimulation; activation of ACKR3 by TM peptide (β‐arrestin 2 recruitment) (ACKR3; peptide alone, Figure 9A): without intrinsic agonist activity within the tested range of concentrations"
"Cc1ccc(N(CC2=NCCN2)c2cccc(O)c2)cc1 [phentolamine, Phentolamine]",,,,,,,could be inhibited,
VVCILWLLAFCVSLPDTYYLDD [TM4],without affecting ACKR3:α1A/D‐AR interactions,reduced PLA signals for ACKR3:α1B‐AR complexes,increased signals for CXCR4:α1B‐AR complexes,did not affect signals for CXCR4:α1D‐AR complexes,reduced after incubation with all TM peptide analogs (TM2>TM4>TM7),without affecting ACKR3:α1A/D‐AR interactions,,effect of TM peptide on potency of PE to induce vasoconstriction (significance) (rat mesenteric arteries [1]): P>0.05 versus vehicle
"CXCL11: natural ACKR3 agonist; chemokine, from Protein Foundry",,,,,,,,"EC50 (ACKR3; read-out: EC50 for β‐arrestin 2 recruitment to ACKR3, agonist, luminescence, Figure 2A, mean±SEM): 16.5 ± 4.9 nM"
"CXCL12: natural ACKR3 agonist; cognate ligand of CXCR4 and ACKR3, from Protein Foundry",,,,,,,,"effect on PE‐induced vasoconstriction (rat mesenteric arteries [2]): attenuates PE‐induced vasoconstriction; CXCL12 effect on PE‐induced signaling in the presence of the TM2 peptide (α1‐AR; hVSMCs, TM2 10 μmol/L plus CXCL12 1 μmol/L, Figure 9E): did not enhance PE‐induced signaling"
